Drawing on ChEMBL document CHEMBL1240333, “Surveying polypeptide and protein domain conformation and association with FlAsH and ReAsH” (Nat Chem Biol, 2007), this text covers Kd and Activity for one molecule.

Assay [1] concerns the target T1, Transcription factor Jun (Homo sapiens, UniProt P05412). Description: Binding affinity to wild-type c-Jun homodimer at by circular dichroism spectroscopy. On the technique in general: Circular dichroism is widely used to follow secondary structure.
In assay [2] the target is T1, Transcription factor Jun. Description: Binding affinity to c-Jun homodimer containing bipartite tetracysteine motif at 25 nM. In outline: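 Fluorescence titration: 25 nM FlAsH or ReAsH titrated with increasing synthetic peptide or protein domain in 100 mM Tris-HCl pH 7.8 with 3.5 mM TCEP, 1 mM EDT, 1 mM EDTA. Emission read at 530 ± 12.5 nm (FlAsH) or 630 ± 17.5 nm (ReAsH) after reaching equilibrium, tracked over time. Apparent Kd taken from intensity versus concentration. Points are means of ≥3 independent titrations ± s.d.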

For assay [3], the target named is T1, Transcription factor Jun. Description: Binding affinity to c-Jun homodimer containing bipartite tetracysteine motif at 100 nM.
For assay [4], the target named is T1, Transcription factor Jun. As to the kind of experiment: Binding affinity to wild type c-Jun homodimer by circular dichroism spectroscopy.

pKd: −log10 of the molar value. The source made the active and inactive calls. The rule behind the calls is not given here. Peptide text beside a SMILES is read from it.

T1 sequence (P05412 whole entry, the tested form may be a part): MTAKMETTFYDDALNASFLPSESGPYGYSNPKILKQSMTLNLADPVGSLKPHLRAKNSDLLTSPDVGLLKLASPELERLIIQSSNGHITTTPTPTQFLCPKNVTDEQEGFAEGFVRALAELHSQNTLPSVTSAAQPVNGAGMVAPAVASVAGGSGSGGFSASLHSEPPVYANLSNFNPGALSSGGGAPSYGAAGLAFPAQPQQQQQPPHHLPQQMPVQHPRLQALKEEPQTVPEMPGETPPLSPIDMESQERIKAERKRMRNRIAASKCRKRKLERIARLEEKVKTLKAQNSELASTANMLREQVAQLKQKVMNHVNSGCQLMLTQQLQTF

Turning to `CC[C@H](C)[C@H](NC(=O)[C@H](CCCNC(=N)N)NC(=O)[C@H](Cc1c[nH]c2ccccc12)NC(C)=O)C(=O)N[C@@H](C)C(=O)N[C@@H](CCCNC(=N)N)C(=O)N[C@@H](CC(C)C)C(=O)N[C@@H](CCC(=O)O)C(=O)N[C@@H](CCC(=O)O)C(=O)N[C@@H](CCCCN)C(=O)N[C@H](C(=O)N[C@@H](CCCCN)C(=O)N[C@H](C(=O)N[C@@H](CC(C)C)C(=O)N[C@@H](CCCCN)C(=O)N[C@@H](C)C(=O)N[C@@H](CCC(N)=O)C(=O)N[C@@H](CC(N)=O)C(=O)N[C@@H](CO)C(=O)N[C@@H](CCC(=O)O)C(=O)N[C@@H](CC(C)C)C(=O)N[C@@H](C)C(=O)N[C@@H](CO)C(=O)N[C@H](C(=O)N[C@@H](C)C(=O)N[C@@H](CC(N)=O)C(=O)N[C@@H](CCSC)C(=O)N[C@@H](CC(C)C)C(=O)N[C@@H](CCCNC(=N)N)C(=O)N[C@@H](CCC(=O)O)C(=O)N[C@@H](CCC(N)=O)C(=O)N[C@H](C(=O)N[C@@H](C)C(=O)N[C@@H](CCC(N)=O)C(=O)N[C@@H](CC(C)C)C(=O)N[C@@H](CCCCN)C(=O)N[C@@H](CCC(N)=O)C(=O)N[C@@H](CCCCN)C(=O)N[C@H](C(=O)N[C@@H](CS)C(=O)N[C@@H](CS)C(N)=O)C(C)C)C(C)C)[C@@H](C)O)[C@@H](C)O)C(C)C` (Ac-WRIARLEEKVKTLKAQNSELASTANMLREQVAQLKQKVCC-NH2), on Transcription factor Jun [1], the pKd (commonly −log10 of the Kd, conventionally taken in molar units) was 5.00. Further, the outcome on Transcription factor Jun [2] and on Transcription factor Jun [3] was Active. On Transcription factor Jun [4], the outcome was inactive.
